Measurements reported in paper PMC4486249 (Journal of medicinal chemistry, 2010).
Entries after “also recorded” stand apart in the source; their conditions may differ. Where a SMILES comes first, the peptide text is derived from it.

Columns and labels:
[1] = test system: HIV-1HXB2 in MT-4 Luc cells; test: MT-4 Luc assay, protection from HIV-1-induced cell death; format: cell-based; settings: for IC50 of inhibition of HIV-1 replication in cells: MT-4 Luc cell system, in words; for inhibitory effect against HIV-1 replication: MT-4 Luc cells infected with HIV-1, luciferase signal, various concentrations (Figure 4)
RT-associated RNase H = RT-associated RNase H (Human immunodeficiency virus type 1 group M subtype B, UniProt P04585); test: RT-associated RNase H activity assay; format: biochemical, HIV-1
[2] = test system: X4-tropic HIV-1HXB2 on MT-4 cells; test: HIV-1 replication kinetics in MT-4 cells; format: cell-based; settings: 0.5 μM peptide, replication kinetics (Figure 5B)
Procedure, shortened: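 MT-4 cells (1×10^5) were exposed to HIV-1HXB2-containing culture supernatant (ca. 0.2-50 ng p24) for 30 min at room temperature, then washed and cultured with or without 0.5 μM test peptide. Supernatants were collected at several time points, with cells passaged if necessary. Replication was read out as p24 antigen levels measured by ELISA.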

MT-4 Luc cells = settings: MT-4 Luc system (Figure 4)

| Compound | antiviral effect ([1]; MT-4 Luc cells, at a concentration of 20 μM) | anti-HIV-1 activity ([1]; MT-4 Luc cells, below concentrations of 20 μM) | IC50 (RT-associated RNase H) [µM] | IC50 of inhibition of HIV-1 replication in cells [1] | inhibitory effect against HIV-1 replication [1] | replication of HIV-1HXB2 [2] | cytotoxicity, comparison (MT-4 Luc cells) |
| --- | --- | --- | --- | --- | --- | --- | --- |
| CC(=O)N[C@@H](CC(C)C)C(=O)N[C@@H](CCC(N)=O)C(=O)N[C@@H](CCC(N)=O)C(=O)N[C@@H](CC(C)C)C(=O)N[C@@H](CC(C)C)C(=O)N[C@@H](Cc1ccccc1)C(=O)N[C@@H](CCCNC(=N)N)C(=O)N[C@@H](CCCNC(=N)N)C(=O)N[C@@H](CCCNC(=N)N)C(=O)N[C@@H](CCCNC(=N)N)C(=O)N[C@@H](CCCNC(=N)N)C(=O)N[C@@H](CCCNC(=N)N)C(=O)N[C@@H](CCCNC(=N)N)C(=O)N[C@@H](CCCNC(=N)N)C(N)=O [Vpr-1 R8] (Ac-LQQLLFRRRRRRRR-NH2) | weak antiviral effect | – | – | – | – | – | – |
| CC[C@H](C)[C@H](NC(C)=O)C(=O)N[C@@H](Cc1c[nH]cn1)C(=O)N[C@@H](Cc1ccccc1)C(=O)N[C@@H](CCCNC(=N)N)C(=O)N[C@H](C(=O)NCC(=O)N[C@@H](CCCNC(=N)N)C(=O)N[C@@H](CCCNC(=N)N)C(=O)N[C@@H](CCCNC(=N)N)C(=O)N[C@@H](CCCNC(=N)N)C(=O)N[C@@H](CCCNC(=N)N)C(=O)N[C@@H](CCCNC(=N)N)C(=O)N[C@@H](CCCNC(=N)N)C(=O)N[C@@H](CCCNC(=N)N)C(N)=O)[C@@H](C)CC [Vpr-2 R8] (Ac-IHFRIGRRRRRRRR-NH2) | – | no significant anti-HIV-1 activity | – | – | – | – | – |
| CC[C@H](C)[C@H](NC(=O)[C@H](CCCNC(=N)N)NC(=O)[C@H](Cc1ccccc1)NC(=O)[C@H](Cc1cnc[nH]1)NC(=O)[C@@H](NC(=O)[C@H](Cc1ccccc1)NC(=O)[C@H](CC(C)C)NC(=O)[C@H](CC(C)C)NC(=O)[C@H](CCC(N)=O)NC(=O)[C@H](CCC(N)=O)NC(=O)[C@H](CC(C)C)NC(C)=O)[C@@H](C)CC)C(=O)NCC(=O)N[C@@H](CCCNC(=N)N)C(=O)N[C@@H](CCCNC(=N)N)C(=O)N[C@@H](CCCNC(=N)N)C(=O)N[C@@H](CCCNC(=N)N)C(=O)N[C@@H](CCCNC(=N)N)C(=O)N[C@@H](CCCNC(=N)N)C(=O)N[C@@H](CCCNC(=N)N)C(=O)N[C@@H](CCCNC(=N)N)C(N)=O [Vpr-3 R8] | – | – | > 0.5 | submicromolar | significant inhibitory effects | quite low; also recorded: extensively suppressed | less cytotoxic than Vpr-4 R8 |
| CC[C@H](C)[C@H](NC(=O)[C@H](C)NC(=O)[C@H](CCC(=O)O)NC(C)=O)C(=O)N[C@H](C(=O)N[C@@H](CCCNC(=N)N)C(=O)N[C@H](C(=O)N[C@@H](CC(C)C)C(=O)N[C@@H](CCC(N)=O)C(=O)N[C@@H](CCC(N)=O)C(=O)N[C@@H](CC(C)C)C(=O)N[C@@H](CC(C)C)C(=O)N[C@@H](Cc1ccccc1)C(=O)N[C@H](C(=O)N[C@@H](Cc1c[nH]cn1)C(=O)N[C@@H](Cc1ccccc1)C(=O)N[C@@H](CCCNC(=N)N)C(=O)N[C@H](C(=O)NCC(=O)N[C@@H](CCCNC(=N)N)C(=O)N[C@@H](CCCNC(=N)N)C(=O)N[C@@H](CCCNC(=N)N)C(=O)N[C@@H](CCCNC(=N)N)C(=O)N[C@@H](CCCNC(=N)N)C(=O)N[C@@H](CCCNC(=N)N)C(=O)N[C@@H](CCCNC(=N)N)C(=O)N[C@@H](CCCNC(=N)N)C(N)=O)[C@@H](C)CC)[C@@H](C)CC)[C@@H](C)CC)[C@@H](C)CC [Vpr-4 R8] | – | – | > 0.5 | submicromolar | significant inhibitory effects | – | – |
